# Test results reported in paper PMC3530405 (Journal of immunology (Baltimore, Md. : 1950), 2012).
# “Also recorded” adds a separate entry of the source.
# Assays:
# Format in all cases: biochemical
# [1] = biological target: T1, ERAP2^K (Homo sapiens, UniProt Q6P179); assay: R-AMC hydrolysis / Michaelis-Menten analysis by ERAP2^K
# [2] = biological target: T2, ERAP2^N (Homo sapiens, UniProt Q6P179, K392N); assay: R-AMC hydrolysis / Michaelis-Menten analysis by ERAP2^N
# [3] = biological target: T2, ERAP2^N; assay: Trimming of […] by ERAP2 alleles; conditions: ERAP2^N vs ERAP2^K; MS (LTQ Orbitrap), <30% completion
# [4] = biological target: T2, ERAP2^N; assay: Inhibition of R-AMC hydrolysis by ERAP2^N; conditions: ERAP2^N vs ERAP2^K, Ki values only in Figure 7B
# In short: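 His-tagged recombinant human ERAP2 (N392 or K392 form), baculovirus-expressed in Hi5 insect cells, Ni-NTA purified and thawed once before use. R-AMC hydrolysis was tracked against rising inhibitor concentrations by fluorescence (ex 380 nm, em 460 nm) over 5 min, with the slope taken as the rate.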
# [5] = biological target: T1, ERAP2^K; assay: Peptide trimming by ERAP2^K; conditions: for trimming rate relative to ERAP1: ERAP2^K compared to ERAP1
# In short: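 20 μM peptide was incubated with 100 to 4,000ng (7.3 to 293.6nM) ERAP1 or recombinant ERAP2 at 37°C for 15 min to 1 hour in 50mM HEPES pH 7.0, 100mM NaCl. Reactions were stopped with 0.1% TFA, centrifuged, and run on C18 RP-HPLC (5–50% acetonitrile, A220). Initial rates were taken under <30% completion, and enzymes were compared in parallel. Products were identified by peptide controls and MS; epitope destruction was measured from accumulated smaller peptides.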
# [6] = biological target: T2, ERAP2^N; assay: Peptide trimming by ERAP2^N; conditions: 20 μM precursor; for trimming rates, comparison of alleles: ERAP2^N vs ERAP2^K, 37°C, pH 7.0
# [7] = ERAP2^K, Michaelis-Menten analysis
# [8] = precursor carrying N-terminal leucine
# T2 sequence (Q6P179 whole entry K392N): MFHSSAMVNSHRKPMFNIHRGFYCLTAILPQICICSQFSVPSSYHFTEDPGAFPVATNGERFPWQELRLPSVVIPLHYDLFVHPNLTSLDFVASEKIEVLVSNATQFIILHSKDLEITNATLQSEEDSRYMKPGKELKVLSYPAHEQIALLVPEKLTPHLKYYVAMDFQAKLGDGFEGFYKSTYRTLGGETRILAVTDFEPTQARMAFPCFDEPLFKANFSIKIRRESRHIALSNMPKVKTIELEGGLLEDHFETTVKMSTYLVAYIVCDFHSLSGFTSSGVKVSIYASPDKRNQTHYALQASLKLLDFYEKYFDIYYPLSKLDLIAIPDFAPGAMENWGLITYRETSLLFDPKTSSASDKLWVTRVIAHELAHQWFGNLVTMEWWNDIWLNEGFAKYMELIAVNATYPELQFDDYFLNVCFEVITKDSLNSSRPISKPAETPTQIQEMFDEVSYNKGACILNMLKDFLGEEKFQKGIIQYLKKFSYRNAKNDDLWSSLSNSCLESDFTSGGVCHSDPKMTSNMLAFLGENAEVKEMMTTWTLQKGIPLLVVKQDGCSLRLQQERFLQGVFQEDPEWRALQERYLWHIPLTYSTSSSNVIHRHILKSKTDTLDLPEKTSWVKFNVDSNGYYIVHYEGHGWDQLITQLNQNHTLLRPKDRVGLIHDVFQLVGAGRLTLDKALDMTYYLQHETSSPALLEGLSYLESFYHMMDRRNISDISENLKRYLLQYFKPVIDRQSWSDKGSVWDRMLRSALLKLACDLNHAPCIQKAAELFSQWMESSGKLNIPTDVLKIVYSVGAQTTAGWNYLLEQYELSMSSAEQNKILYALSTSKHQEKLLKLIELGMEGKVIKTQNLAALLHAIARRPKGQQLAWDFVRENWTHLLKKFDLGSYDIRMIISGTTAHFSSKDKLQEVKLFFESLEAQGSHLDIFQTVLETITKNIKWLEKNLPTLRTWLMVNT
# T1 sequence (Q6P179 whole entry): as the sequence (Q6P179 whole entry K392N) above, with N392K counted along it
compound,measurement,setting,value
"Cc1cc(=O)oc2cc(NC(=O)[C@@H](N)CCCN=C(N)N)ccc12 [R-AMC, L-Arginyl-7-amido-4-methyl coumarin]",lowering of kcat constant,[1]; ERAP2^K vs ERAP2^N,about 18 fold
same,Km,[1]; [7],17 ± 5 µM
same,kcat,[1]; [7],5.8±0.4 ×10^−3 sec^−1
same,rate of hydrolysis,"[1]; ERAP2^K, fluorescence ex 380 nm, em 460 nm, 5 min",4.8±3 mmol/mol sec^−1
same,change of substrate affinity between polymorphic states,[1]; ERAP2^N vs ERAP2^K,less than 2 fold
same,Km,[2]; Michaelis-Menten analysis,30 ± 9 µM
same,kcat,[2]; Michaelis-Menten analysis,104±9 ×10^−3 sec^−1
same,rate of hydrolysis,"[2]; fluorescence ex 380 nm, em 460 nm, 5 min",78±1 mmol product/mol enzyme sec^−1
ASRHHAFSFR,"epitope generation rate, fold faster",[3],about 2 fold
Amastatin,inhibition of the two ERAP2 alleles,[4],nearly identical
LSRHHAFSFR,trimming rate relative to ERAP1,[5]; [8],much less efficient
LSRYWAIRTR,"trimming rates, comparison of alleles",[6],drastically different
same,epitope generation from precursor,"[5]; ERAP2^K, RP-HPLC, 20 μM peptide, 37°C, pH 7.0",essentially failing to produce detectable amounts of mature epitope; also recorded: absence of a visible epitope peak produced by ERAP2^K
RSRYWAIRTR,"trimming rates, comparison of alleles",[6],almost identical rates by both ERAP2 alleles; also recorded: essentially identical for both alleles
SRHHAFSFR,all three enzymes: epitope generation vs destruction,"[5]; ERAP1, ERAP2^N and ERAP2^K, precursor carrying N-terminal leucine",generated the epitope faster than they destroyed it
same,trimming rate relative to ERAP1,[5]; [8],negligible compared to that of ERAP1
WLRRYLENGK,trimming rate difference between alleles,[6]; ERAP2^N versus ERAP2^K,165 fold
